The structures appear in SMILES notation.

From ChEMBL document CHEMBL1142973, “Enzymatically activated cycloSal-d4T-monophosphates: The third generation of cycloSal-pronucleotides” (J Med Chem, 2007) come the findings set out here.

Data set [1] has as its system Human immunodeficiency virus 2. The data set can be described thus: Antiviral activity against HIV2 ROD in CEM/0 cells. The settings on record: Human immunodeficiency virus 2, ROD, CCRF-CEM. The format is functional, organism-based. The essentials: (§1)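 CEM/0 cells at 4 × 10^5 cells/mL infected with HIV (HIV-1, or HIV-2 strain ROD) at ~100 CCID50 per mL; virus stocks from infected MT-4 cell supernatants. Mixed 1:1 with compound dilutions, 4-5 days; giant cell formation scored microscopically. EC50, means of two to three independent experiments.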

The nature of data set [2]: Chemical stability in phosphate buffer at pH 7.3. The format is physicochemical. Put shortly: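 Triesters incubated in aqueous 25 mM phosphate buffer, pH 7.3; hydrolysis products (d4TMP, salicyl alcohol) followed by HPLC to give half-lives.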
The subject of data set [3] is Human immunodeficiency virus 1. As to the kind of experiment: Antiviral activity against HIV1 in CEM/0 cells. Format: functional, organism-based. The settings on record: Human immunodeficiency virus 1, CCRF-CEM. Put shortly: as §1
Data set [4] has as its system Human immunodeficiency virus 2. The data set can be described thus: Antiviral activity against HIV2 ROD in CEM/TK- cells. The format is functional, organism-based. The settings on record: Human immunodeficiency virus 2, ROD. The essentials:
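Thymidine kinase-deficient CEM/TK- cells at 4 × 10^5 cells/mL infected with HIV-2 (ROD, MT-4-grown stock) at ~100 CCID50/mL; mixed 1:1 with compound dilutions; giant cell formation scored microscopically after 4-5 days. EC50 as means of two to three independent experiments.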

The nature of data set [5]: Hydrolysis half life in CEM cell extracts at pH 6.9. The format is ADME. The settings on record: human, CEM (CCRF-CEM) cell extracts.
Data set [6] can be described thus: Hydrolysis half life in human serum at pH 6.8. Format: ADME, cell-free. Put shortly: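 Incubation in human serum pooled from hospital blood samples, pH 6.8, without acetic acid stop; products analysed by HPLC; half-life determined.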
Data set [7] in a line: Hydrolysis half life in […]/FCS medium at pH 7.6. The settings on record: cattle, […]/FCS culture medium. The format is ADME. Put shortly: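 Incubated in RPMI-1640 culture medium with 10% heat-inactivated fetal calf serum, pH 7.6; cleavage products followed by HPLC to derive half-lives.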

What is called EC50 is the concentration needed to bring the measured effect to its halfway point. Lower therefore signals higher potency in that assay. In general, half-life refers to how long it takes for the measured level to halve. Turning to `Cc1cn([C@H]2C=C[C@@H](COP3(=O)OCc4cccc(C(C)(C)C)c4O3)O2)c(=O)[nH]c1=O` (stereo partly specified), the EC50 in data set [1] amounted to 650 nM; in data set [3], 180 nM; in data set [4], 330 nM. Besides, the half-life in data set [2] was 73 h.

As for `Cc1cn([C@H]2C=C[C@@H](COP3(=O)OCc4cc([N+](=O)[O-])ccc4O3)O2)c(=O)[nH]c1=O` (stereo partly specified), the EC50 in data set [1] was 400 nM; in data set [3] it was 290 nM; in data set [4], 40000 nM.

For the molecule `CC(=O)OC(OC(C)=O)c1ccc2c(c1)COP(=O)(OC[C@@H]1C=C[C@H](n3cc(C)c(=O)[nH]c3=O)O1)O2` (stereo partly specified), the EC50 in data set [1] is 400 nM; in data set [3], 420 nM; in data set [4] it was 10500 nM. The half-life in data set [2] is 1.2 h; in data set [5], 0.08 h; in data set [6], 1.5 h; in data set [7], 0.9 h.

With `CC(=O)OC(OC(C)=O)c1cc(C)c2c(c1)COP(=O)(OC[C@@H]1C=C[C@H](n3cc(C)c(=O)[nH]c3=O)O1)O2` (stereo partly specified), the half-life is 2.3 h in data set [2], 0.08 h in data set [5], 3.6 h in data set [6] and 1.5 h in data set [7].

On to `Cc1cn([C@H]2C=C[C@@H](COP3(=O)OCc4cc(CCC(=O)OCOC(=O)C(C)C)ccc4O3)O2)c(=O)[nH]c1=O` (stereo partly specified), for which the figures for the EC50 in data set [1], in data set [3] and in data set [4] were 600 nM, 260 nM and 1730 nM, respectively. Further, the half-life in data set [2] was 3.9 h; in data set [5] it was 0.9 h.

For the molecule `Cc1cn([C@H]2C=C[C@@H](COP3(=O)OCc4cc(Br)ccc4O3)O2)c(=O)[nH]c1=O` (stereo partly specified), the EC50 in data set [1] turned out to be 260 nM; in data set [3] it was 140 nM; in data set [4], 15000 nM. Moreover, the half-life in data set [2] was 0.88 h.

Take `CC(=O)OC(OC(C)=O)c1cc2c(c(C(C)(C)C)c1)OP(=O)(OC[C@@H]1C=C[C@H](n3cc(C)c(=O)[nH]c3=O)O1)OC2` (stereo partly specified): the EC50 amounted to 750 nM in data set [1], 320 nM in data set [3] and 3000 nM in data set [4]. In addition, the half-life was 7 h in data set [2], 0.12 h in data set [5], 8.7 h in data set [6] and 4.7 h in data set [7].

As for `Cc1cn([C@H]2C=C[C@@H](COP3(=O)OCc4cc(C=O)ccc4O3)O2)c(=O)[nH]c1=O` (stereo partly specified), the EC50 was found to be 150 nM in data set [1], 410 nM in data set [3] and 5000 nM in data set [4]. In data set [2], this molecule gave a half-life of 0.18 h.

Turning to `Cc1cn([C@H]2C=C[C@@H](CO)O2)c(=O)[nH]c1=O` [STAVUDINE], the EC50 in data set [1] was found to be 630 nM; in data set [3], 480 nM; in data set [4], 47500 nM.

Turning to `Cc1cn([C@H]2C=C[C@@H](COP3(=O)OCc4cc(CCC(=O)OCOC(=O)C(C)(C)C)ccc4O3)O2)c(=O)[nH]c1=O` (stereo partly specified), the EC50 in data set [1] amounted to 330 nM; in data set [3] it was 230 nM; in data set [4], 700 nM. Further, the half-life in data set [2] was 5.6 h; in data set [5], 0.38 h.

Take `Cc1cc(C=O)cc2c1OP(=O)(OC[C@@H]1C=C[C@H](n3cc(C)c(=O)[nH]c3=O)O1)OC2` (stereo partly specified): the half-life in data set [2] was 0.35 h.

On to `Cc1cn([C@H]2C=C[C@@H](COP3(=O)OCc4cc(C=O)cc(C(C)(C)C)c4O3)O2)c(=O)[nH]c1=O` (stereo partly specified), for which the results for the EC50 in data set [1], in data set [3] and in data set [4] were 600 nM, 450 nM and 17500 nM, respectively. For the same molecule, the half-life in data set [2] was 0.95 h.

Take `Cc1cccc2c1OP(=O)(OC[C@@H]1C=C[C@H](n3cc(C)c(=O)[nH]c3=O)O1)OC2` (stereo partly specified): the EC50 in data set [1] was 70 nM; in data set [3], 60 nM; in data set [4], 50 nM. For the same molecule, the half-life was 17.5 h in data set [2] and 14.5 h in data set [5].
